Here are results for eight compounds from article PMC10240386 (Cell chemical biology, 2023).

SMILES strings stand for the structures. Where only a bound is given, the exact number is not on record here.

Assay [1] has as its target Pf20S β5 (Plasmodium falciparum, UniProt A0A5K1K7U1+Q8IJT1). Description: biochemical. Format: biochemical. As to conditions: for activity against Pf20S: Pf20S β5.
Assay [2] has as its target human i-20S β5i (Homo sapiens, UniProt P20618+P28062). Description: Proteasome IC50 determination, human i-20S β5i. Format: biochemical. In short, it runs like this:
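Human i-20S (0.4 nM) assayed in 20 mM HEPES, 0.5 mM EDTA, 0.1 mg/mL BSA, pH 7.5, with 0.02% SDS and 15 µM Ac-ANW-AMC. Pf20S (1 nM) assayed in 50 mM Tris, 5 mM MgCl2, 1 mM DTT, pH 7.4, with 12 nM PA28α, 0.5 µM WLW-VS and 25 µM suc-LLVY-AMC. Test compound given as a 3-fold series, 100–0.0017 µM final. AMC read at 360/460 nm for 1–2 h; velocities fitted to a dose-response equation. Run in duplicate or triplicate.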

Assay [3] deals with human c-20S β5c (Homo sapiens, UniProt P20618+P28074). Kind of assay: Proteasome IC50 determination, human c-20S β5c. Format: biochemical. In short, it runs like this: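 Human c-20S (0.2 nM) assayed in 20 mM HEPES, 0.5 mM EDTA, 0.1 mg/mL BSA, pH 7.5, with 0.02% SDS and 25 µM suc-LLVY-AMC. Pf20S (1 nM) assayed in 50 mM Tris, 5 mM MgCl2, 1 mM DTT, pH 7.4, with 12 nM PA28α, 0.5 µM WLW-VS and 25 µM suc-LLVY-AMC. Test compound given as a 3-fold series, 100–0.0017 µM final. AMC read at 360/460 nm for 1–2 h; linear velocities fitted to a dose-response equation. Run in duplicate or triplicate.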

Assay [4] relates to Pf Dd2^WT. Description: Parasite growth inhibition assay, erythrocytic stage. Format: cell-based, Plasmodium falciparum. As to conditions: for EC50: Plasmodium falciparum, DD2, Erythrocyte, 72 h, read-out: EC50 Pf Dd2^WT; for inhibition of Pf growth: strain not stated in text (Figure 5A).
The test system of assay [5] is Dd2β6^A117D. The assay is described as above. Type of assay: cell-based, Plasmodium falciparum. As to conditions: for EC50: Plasmodium falciparum, 72 h, read-out: EC50 Dd2β6^A117D; for fold more resistant / reduced potency, Dd2β6^A117D versus parental Dd2: EC50 ratio.
Assay [6] has as its system Dd2β5^A49S. Described as above. Type of assay: cell-based, Plasmodium falciparum. The following applies: for EC50: Plasmodium falciparum, 72 h, read-out: EC50 Dd2β5^A49S; for fold more resistant / reduced potency, Dd2β5^A49S versus parental Dd2: EC50 ratio.
Assay [7] concerns HepG2 cells. Kind of assay: HepG2 cell viability assay. Format: cell-based. The following applies: Homo sapiens, HepG2, 72 h, read-out: HepG2.
In assay [8] the test system is Pf strains Cam3.I^rev and Cam3.I^R539T. Description: Extended RSA / parasite regrowth assay. The following applies: 6 h pulse as in RSA, parasitemia on day 7, ART-sensitive and ART-resistant lines. Type of assay: cell-based, Plasmodium falciparum. In short, it runs like this: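 Cultures repeatedly sorbitol-synchronized, then Percoll-sorbitol enriched for late stages, allowed 3 h reinvasion and sorbitol-treated again to give 0–3 h rings. Rings plated at 0.5% parasitemia and exposed to test compound (700 or 800 nM) for 6 h, then washed. Transferred into 3 mL culture for seven days; parasitemia scored by microscopy on day 7.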

The subject of assay [9] is DHA-resistant clones DR1, DR2, DR4 derived from Dd2. Kind of assay: Standard 72-h in vitro assay on DHA-resistant clones. Format: cell-based, Plasmodium falciparum. As to conditions: standard 72-h assay.
Assay [10] has as its system i-20S/PA28α. Description: Degradation of the modified β-casein by i-20S. As to conditions: β-casein pre-incubated with 100 μM compound, hemin and ascorbate; for degradation of β-casein by i-20S/PA28α, dialyzed set: then dialyzed; for degradation of β-casein by i-20S/PA28α, non-dialyzed control: not dialyzed. Type of assay: biochemical, human.
Assay [11] has as its system P. berghei G2025^R551T (K13^R551T). Kind of assay: Modified Peters' 4-day suppressive test for recrudescence, ART-resistant strain. Format: in vivo, Swiss Webster mice. The following applies: ART 50 mg/kg, ATZ4 100 mg/kg i.p. day 0 to day 2.
In assay [12] the test system is Pf Dd2 proteins and peptides. Format: cell-based, Plasmodium falciparum. As to conditions: 700 nM for 6 h, Cy3-alkyne click, in-gel fluorescence.
The subject of assay [13] is Pf20S β5 in lysate of Dd2^WT. Kind of assay: Blocking of MV151 labeling in parasite lysate. Format: binding, Plasmodium falciparum. As to conditions: 1 h preincubation of Dd2^WT lysate. In short, it runs like this:
(§1)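 Dd2 wild-type or mutant parasite pellets lysed on ice for 1 h in 50 mM Tris-HCl, 5 mM MgCl2, 1 mM DTT, pH 7.4, then centrifuged; protein quantified by BCA. 5–10 µg of lysate protein preincubated with test compound for 1 h at 37°C. MV151 added at 2 µM final for a further 1 h at 37°C, protected from light. Run on 12% Bis-Tris SDS-PAGE and scanned at Cy3/TAMRA (λex 532, λem 560 nm).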

The subject of assay [14] is Pf20Sβ6^A117D. Description: Blocking of MV151 labeling in parasite lysate. Type of assay: binding, Plasmodium falciparum. The following applies: 1 h preincubation of Dd2β6^A117D lysate. In short, it runs like this: as §1
In assay [15] the test system is Pf20Sβ5^A49S. Description: Blocking of MV151 labeling in parasite lysate. Type of assay: binding, Plasmodium falciparum. As to conditions: 1 h preincubation of Dd2β5^A49S lysate. The method, boiled down: as §1
Assay [16] relates to P. berghei ANKA lux. Kind of assay: In vivo efficacy in mice infected with P. berghei ANKA lux. Details: species or system Swiss Webster mice. The following applies: 20 mg/kg i.p. once daily day 3 to day 6, luminescence on day 7; positive control.

`C[C@H]1[C@@H](CC(N)=O)O[C@@H]2O[C@@]3(C)CC[C@H]4[C@H](C)CC[C@@H]1[C@@]24OO3` [ART1, 2-((3R,5aS,6R,8aS,9R,10R,12R,12aR)-3,6,9-trimethyldecahydro-12H-3,12-epoxy[1,2]dioxepino[4,3-i]isochromen-10-yl)acetamide]: the half-maximal inhibitory concentration (IC50) in assay [1] is 9200 nM; in [2] it was greater than 100000 nM; in assay [3], greater than 100000 nM. Moreover, the “activity against human proteasomes” value in [2] (hu i-20S) and in [3] (hu c-20S) was “inactive” in each case. Moreover, the EC50 in [4] is 43.7 ± 12.7 nM; in assay [5] it was 27.9 ± 11 nM; in [6], 30.2 ± 2.6 nM; in [7], greater than 100000 nM. The “parasite regrowth after pulse” value in assay [8] is recorded as “re-established normal growth”. Further, the “susceptibility of DHA-resistant clones compared with WT Dd2” value in assay [9] is listed as “modestly resistant”. Moreover, the “degradation of β-casein by i-20S/PA28α, dialyzed set” value in [10] is on record as “unimpeded degradation of β-casein”.
`C[C@@H]1CC[C@H]2[C@@H](C)C(=O)O[C@@H]3O[C@@]4(C)CC[C@@H]1[C@]32OO4` [ART, artemisinin, reference compound]: in [11], the “mice with positive blood smear on day 6” value amounted to 20%, the “mice with positive blood smear on day 8” value came out at 40% and the “mice with positive blood smear on day 10” value is recorded as 100%. Moreover, in assay [12], the “labeling of parasite proteins and peptides” value was “minimal labeling of proteins and peptides”.
As for `C[C@H]1[C@@H](CC(=O)NCC(=O)N[C@@H](CC(=O)NC(C)(C)C)C(=O)NCCNC(=O)c2cc(-c3ccccc3F)ccc2F)O[C@@H]2O[C@@]3(C)CC[C@H]4[C@H](C)CC[C@@H]1[C@@]24OO3` [ATZ2, (S)-N4-(tert-butyl)-N1-(2-(2′,4-difluoro-[1,1′-biphenyl]-3-carboxamido)ethyl)-2-(2-(2-((3R,5aS,6R,8aS,9R,10R,12R,12aR)-3,6,9-trimethyldecahydro-12H-3,12-epoxy[1,2]dioxepino[4,3-i]isochromen-10-yl)acetamido)acetamido)succinamide], in [1], the IC50 came out at 2.9 ± 0.6 nM and the “activity against Pf20S” value was “potency comparable with that of PI01”. The same compound yielded an IC50 in assay [2] of 73 ± 19 nM. Moreover, the IC50 in assay [3] was 210 ± 40 nM. In assay [4] (EC50 ratio), the “times more potent than ART1 against Dd2” value is 10 times. For the same compound, the EC50 in assay [4] was determined as 3 ± 0.6 nM. In addition, in assay [5], the “fold improvement over PI01 against Dd2β6^A117D” value is on record as no less than 5 fold; the “fold more resistant / reduced potency, Dd2β6^A117D versus parental Dd2” value is no more than 2.9 fold; the EC50 is 4.4 ± 1.1 nM. In [6], the “fold improvement over PI01 against Dd2β5^A49S” value was greater than 100 fold; the “fold more resistant / reduced potency, Dd2β5^A49S versus parental Dd2” value is no more than 3.6 fold; the EC50 was 10.9 ± 2.6 nM. Also, in assay [10], the “degradation of β-casein by i-20S/PA28α, non-dialyzed control” value is given as “inhibited the degradation of β-casein”.
`C[C@H]1[C@@H](CC(=O)N[C@@H](CCCN=[N+]=[N-])C(=O)N[C@@H](CC(=O)NC(C)(C)C)C(=O)NCCNC(=O)c2cc(-c3ccccc3F)ccc2F)O[C@@H]2O[C@@]3(C)CC[C@H]4[C@H](C)CC[C@@H]1[C@@]24OO3` [ATZ-P1, (S)-2-((S)-5-azido-2-(2-((3R,5aS,6R,8aS,9R,10R,12R,12aR)-3,6,9-trimethyldecahydro-12H-3,12-epoxy[1,2]dioxepino[4,3-i]isochromen-10-yl)acetamido)pentanamido)-N^4-(tert-butyl)-N^1-(2-(2′,4-difluoro-[1,1′-biphenyl]-3-carboxamido)ethyl)succinimide]: in assay [1], the “activity against Pf20S” value is listed as “highly potent inhibitors”. Further, the “inhibition of Pf growth” value in assay [4] was “highly potent inhibitors”. The “labeling of parasite proteins and peptides” value in assay [12] was “substantial labeling of proteins and peptides”.
`C[C@H]1[C@@H](O)O[C@@H]2O[C@@]3(C)CC[C@H]4[C@H](C)CC[C@@H]1[C@@]24OO3` [DHA, dihydroartemisinin, reference compound]: in [8], the “parasite regrowth after pulse” value is “re-established normal growth”. The “susceptibility of DHA-resistant clones compared with WT Dd2” value in assay [9] was “highly resistant”.
As for `CC(C)(C)NC(=O)C[C@H](NC(=O)CCCNC(=O)OC(C)(C)C)C(=O)NCCNC(=O)c1cc(-c2ccccc2F)ccc1F` [PI01, tert-butyl (S)-(4-((4-(tert-butylamino)-1-((2-(2′,4-difluoro-[1,1′-biphenyl]-3-carboxamido)ethyl)amino)-1,4-dioxobutan-2-yl)amino)-4-oxobutyl)carbamate], the figures for the IC50 in assay [1], in assay [2] and in [3] were 6 ± 0.8 nM, 200 ± 46 nM and 2000 nM, respectively. The “fold less active on hu i-20S than on Pf20S” value in assay [2] (ratio of IC50 values) is ~ 30 fold. Moreover, in [3] (ratio of IC50 values), the “fold less active on hu c-20S than on Pf20S” value is reported as roughly 300 fold. Moreover, the EC50 in assay [4] is 7.4 ± 0.2 nM; in assay [5], 121 ± 20 nM; in [6], greater than 2770 nM; in [7], greater than 100000 nM. Besides, the “fold more resistant / reduced potency, Dd2β6^A117D versus parental Dd2” value in [5] is listed as 16 fold. The “fold more resistant / reduced potency, Dd2β5^A49S versus parental Dd2” value in assay [6] was greater than 370 fold. Further, the “parasite regrowth after pulse” value in assay [8] is listed as “re-established normal growth”. In addition, the “blocking of MV151 labeling of β5” value is “dose dependently blocked labeling of β5” in [13]; “prevented PI01 and ATZ4 from inhibiting” in assay [14]; “prevented PI01 and ATZ4 from inhibiting” in [15]. Further, in [10], the “degradation of β-casein by i-20S/PA28α, non-dialyzed control” value is on record as “inhibited the degradation of β-casein”. Besides, the “degradation of β-casein by i-20S/PA28α, dialyzed set” value in assay [10] is given as “unimpeded degradation of β-casein”.
Take `CCN(CC)CCCC(C)Nc1ccnc2cc(Cl)ccc12` (stereo not shown) [chloroquine, reference compound]: in [16], the “parasite load” value is recorded as “below the limit of detection”.
On to `C[C@H]1[C@@H](CC(=O)N[C@@H](CCCN=[N+]=[N-])C(=O)N[C@@H](CC(=O)NC(C)(C)C)C(=O)NCCNC(=O)c2cc(-c3ccccc3F)ccc2F)O[C@@H]2O[C@@]3(C)CC[C@H]4[C@H](C)CC[C@@H]1[C@@]24O3` [deoxy-ATZ-P1, (S)-2-((S)-5-azido-2-(2-((2R,3R,3aS,3a^1R,6R,6aS,9S,10aR)-3,6,9-trimethyldecahydro-10aH-3a^1,9-epoxyoxepino[4,3,2-ij]isochromen-2-yl)acetamido)pentanamido)-N^4-(tert-butyl)-N^1-(2-(2′,4-difluoro-[1,1′-biphenyl]-3-carboxamido)ethyl)succinamide], for which the “activity against Pf20S” value in assay [1] was “highly potent inhibitors”. Also, in assay [4], the “inhibition of Pf growth” value is listed as “highly potent inhibitors”. In addition, in assay [12], the “labeling of parasite proteins and peptides” value is “minimal labeling of proteins and peptides”.

Usually IC50 stands for the concentration needed to halve the response being measured. The low end stands for inhibition by little substance, the high end for a need for much substance.
